pIC50: −log10 of the molar value. ≈ marks a conversion by molar mass, not a printed value.
Legend:
Mycobacterium avium [1] = experiment: Antimycobacterial activity against Isoniazid, rifampicin, ofloxacin and ethambutol-resistant Mycobacterium avium 330/88 assessed as complete growth inhibition after 21 days; type: functional; conditions: 330/88, 504 h
Summary of the method: (§1)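 M. tuberculosis 331/88 (H37Rv) inoculum diluted 10-3, M. avium 330/88 diluted 10-5. MIC is the lowest concentration giving complete growth inhibition. Isoniazid and p-aminosalicylic acid as references. Quadruplicate, repeated twice.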

Mycobacterium kansasii [2] = experiment: Antimycobacterial activity against Mycobacterium kansasii 235/80 assessed as complete growth inhibition after 7 days; type: functional; conditions: 235/80, 168 h
Summary of the method: (§2)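 Dilutions of M. kansasii inoculum were 10-4 for strain 235/80 and 10-5 for clinical isolate 6509/96. MIC was the lowest concentration giving complete growth inhibition, run in quadruplicate and repeated twice.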

Mycobacterium kansasii [3] = experiment: Antimycobacterial activity against Mycobacterium kansasii 235/80 assessed as complete growth inhibition after 14 days; type: functional; conditions: 235/80, 336 h; summary of the method: as §2
Mycobacterium kansasii [4] = experiment: Antimycobacterial activity against Mycobacterium kansasii 235/80 assessed as complete growth inhibition after 21 days; type: functional; conditions: 235/80, 504 h; summary of the method: as §2
Mycobacterium kansasii [5] = experiment: Antimycobacterial activity against clinical isolate Mycobacterium kansasii 6509/96 assessed as complete growth inhibition after 7 days; type: functional; conditions: 6509/96, 168 h; summary of the method: as §2
Mycobacterium kansasii [6] = experiment: Antimycobacterial activity against clinical isolate Mycobacterium kansasii 6509/96 assessed as complete growth inhibition after 14 days; type: functional; conditions: 6509/96, 336 h; summary of the method: as §2
Mycobacterium kansasii [7] = experiment: Antimycobacterial activity against clinical isolate Mycobacterium kansasii 6509/96 assessed as complete growth inhibition after 21 days; type: functional; conditions: 6509/96, 504 h; summary of the method: as §2
[8] = Inhibition of Mycobacterium tuberculosis H37Rv isocitrate lyase assessed as glyoxylate phenyl hydrazone formation at 10 uM
HepG2 = experiment: Cytotoxicity against human HepG2 cells assessed as reduction in cell viability after 24 hrs by MTS assay; type: cell-based; conditions: HepG2, 24 h
Summary of the method: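 HepG2 hepatocellular carcinoma cells (passage 3–4) were grown in Eagle's MEM with 10% FBS, 1% L-glutamine and non-essential amino acids. Compounds were added from DMSO at eight concentrations in triplicate, with 10% DMSO as the 0% viability control. Viability was read by tetrazolium salt reduction (CellTiter 96 AQueous One). IC50 is the concentration reducing viability to 50% of control.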

[9] = system: Mycobacterium tuberculosis; experiment: Antimycobacterial activity against Mycobacterium tuberculosis H37Rv 331/88 assessed as complete growth inhibition after 14 days; type: functional; conditions: H37Rv 331/88, 336 h; summary of the method: as §1
[10] = system: Mycobacterium tuberculosis; experiment: Antimycobacterial activity against Mycobacterium tuberculosis H37Rv 331/88 assessed as complete growth inhibition after 21 days; type: functional; conditions: H37Rv 331/88, 504 h; summary of the method: as §1
Mycobacterium avium [11] = experiment: Antimycobacterial activity against Isoniazid, rifampicin, ofloxacin and ethambutol-resistant Mycobacterium avium 330/88 assessed as complete growth inhibition after 14 days; type: functional; conditions: 330/88, 336 h; summary of the method: as §1
[12] = Selectivity index, ratio of IC50 for human HepG2 cells to MIC for atypical mycobacteria
Summary of the method: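 Selectivity index = HepG2 IC50 / MIC. HepG2 cells (passage 3–4) grown in Eagle's MEM with 10% FBS, L-glutamine and non-essential amino acids. Compounds added from DMSO, eight concentrations in triplicate, tetrazolium-reduction colorimetric read-out. IC50 is the concentration reducing viability to 50% of control; 10% DMSO as 0% viability.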

[13] = Selectivity index, ratio of IC50 for human HepG2 cells to MIC for Trichophyton mentagrophytes 445
[14] = Selectivity index, ratio of IC50 for human HepG2 cells to MIC for Mycobacterium tuberculosis H37Rv; type: toxicity, cell-based; conditions: read-out: Selectivity Index
Summary of the method: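 Selectivity index = HepG2 IC50 / MIC. HepG2 cells (passage 3–4) grown in Eagle's MEM with 10% FBS, L-glutamine and non-essential amino acids. Compounds added from DMSO, eight concentrations in triplicate, tetrazolium-reduction colorimetric read-out.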

Structure (SMILES)	MIC (Mycobacterium avium [1]) [µM]	MIC (Mycobacterium kansasii [2]) [µM]	MIC (Mycobacterium kansasii [3]) [µM]	MIC (Mycobacterium kansasii [4]) [µM]	MIC (Mycobacterium kansasii [5]) [µM]	MIC (Mycobacterium kansasii [6]) [µM]	MIC (Mycobacterium kansasii [7]) [µM]	inhibition [8] [%]	pIC50 (HepG2)	MIC [9] [µM]	MIC [10] [µM]	MIC (Mycobacterium avium [11]) [µM]	Selectivity Index [12]	Selectivity Index [13]	selectivity ratio [14]
CN(C)C(=O)Oc1ccc(Cl)cc1C(=O)Nc1ccc(C(F)(F)F)cc1	250 (≈ 96.7 µg/mL)	250 (≈ 96.7 µg/mL)	250 (≈ 96.7 µg/mL)	250 (≈ 96.7 µg/mL)	250 (≈ 96.7 µg/mL)	250 (≈ 96.7 µg/mL)	250 (≈ 96.7 µg/mL)	11	2.19	> 1000	> 1000	250 (≈ 96.7 µg/mL)	–	–	–
O=C(Nc1ccc(Br)cc1)c1cc(Cl)ccc1O	16 (≈ 5.23 µg/mL)	4 (≈ 1.31 µg/mL)	8 (≈ 2.61 µg/mL)	8 (≈ 2.61 µg/mL)	4 (≈ 1.31 µg/mL)	8 (≈ 2.61 µg/mL)	8 (≈ 2.61 µg/mL)	13	4.80	4 (≈ 1.31 µg/mL)	4 (≈ 1.31 µg/mL)	8 (≈ 2.61 µg/mL)	1	16	3.9
CN(C(=O)Oc1ccc(Cl)cc1C(=O)Nc1ccc(C(F)(F)F)cc1)c1ccccc1	250 (≈ 112 µg/mL)	125 (≈ 56.1 µg/mL)	125 (≈ 56.1 µg/mL)	125 (≈ 56.1 µg/mL)	125 (≈ 56.1 µg/mL)	125 (≈ 56.1 µg/mL)	125 (≈ 56.1 µg/mL)	16	< 4.00	125 (≈ 56.1 µg/mL)	125 (≈ 56.1 µg/mL)	250 (≈ 112 µg/mL)	–	–	–
O=C(Nc1ccc(C(F)(F)F)cc1)c1cc(Cl)ccc1O	8 (≈ 2.53 µg/mL)	2 (≈ 0.631 µg/mL)	4 (≈ 1.26 µg/mL)	4 (≈ 1.26 µg/mL)	2 (≈ 0.631 µg/mL)	4 (≈ 1.26 µg/mL)	4 (≈ 1.26 µg/mL)	6	6.44	1 (≈ 0.316 µg/mL)	2 (≈ 0.631 µg/mL)	4 (≈ 1.26 µg/mL)	–	–	–
O=C(Nc1ccc(Br)cc1)c1cc(Cl)ccc1OC(=O)N(c1ccccc1)c1ccccc1	250 (≈ 130 µg/mL)	32 (≈ 16.7 µg/mL)	125 (≈ 65.2 µg/mL)	125 (≈ 65.2 µg/mL)	32 (≈ 16.7 µg/mL)	62.5 (≈ 32.6 µg/mL)	62.5 (≈ 32.6 µg/mL)	19	< 4.00	250 (≈ 130 µg/mL)	250 (≈ 130 µg/mL)	250 (≈ 130 µg/mL)	–	–	–
O=C(Nc1ccccc1)c1ccccc1OC(=O)N(c1ccccc1)c1ccccc1	62.5 (≈ 25.5 µg/mL)	62.5 (≈ 25.5 µg/mL)	125 (≈ 51.1 µg/mL)	125 (≈ 51.1 µg/mL)	125 (≈ 51.1 µg/mL)	125 (≈ 51.1 µg/mL)	125 (≈ 51.1 µg/mL)	8	3.68	125 (≈ 51.1 µg/mL)	125 (≈ 51.1 µg/mL)	62.5 (≈ 25.5 µg/mL)	1.7	–	1.7
O=C(Nc1ccc(F)cc1)c1cc(Cl)ccc1OC(=O)N(c1ccccc1)c1ccccc1	250 (≈ 115 µg/mL)	62.5 (≈ 28.8 µg/mL)	62.5 (≈ 28.8 µg/mL)	62.5 (≈ 28.8 µg/mL)	125 (≈ 57.6 µg/mL)	125 (≈ 57.6 µg/mL)	125 (≈ 57.6 µg/mL)	22	< 4.00	250 (≈ 115 µg/mL)	250 (≈ 115 µg/mL)	250 (≈ 115 µg/mL)	–	–	–
CN(C(=O)Oc1ccc(Cl)cc1C(=O)Nc1ccc(Cl)cc1)c1ccccc1	250 (≈ 104 µg/mL)	62.5 (≈ 26 µg/mL)	125 (≈ 51.9 µg/mL)	125 (≈ 51.9 µg/mL)	32 (≈ 13.3 µg/mL)	62.5 (≈ 26 µg/mL)	125 (≈ 51.9 µg/mL)	17	3.54	32 (≈ 13.3 µg/mL)	32 (≈ 13.3 µg/mL)	250 (≈ 104 µg/mL)	<=9	–	9
O=C(Nc1ccc(Cl)cc1)c1cc(Cl)ccc1OC(=O)N(c1ccccc1)c1ccccc1	250 (≈ 119 µg/mL)	32 (≈ 15.3 µg/mL)	125 (≈ 59.7 µg/mL)	125 (≈ 59.7 µg/mL)	32 (≈ 15.3 µg/mL)	62.5 (≈ 29.8 µg/mL)	62.5 (≈ 29.8 µg/mL)	20	< 4.00	250 (≈ 119 µg/mL)	250 (≈ 119 µg/mL)	250 (≈ 119 µg/mL)	–	–	–
CN(C(=O)Oc1ccc(Cl)cc1C(=O)Nc1ccc(Br)cc1)c1ccccc1	250 (≈ 115 µg/mL)	32 (≈ 14.7 µg/mL)	125 (≈ 57.5 µg/mL)	125 (≈ 57.5 µg/mL)	32 (≈ 14.7 µg/mL)	62.5 (≈ 28.7 µg/mL)	125 (≈ 57.5 µg/mL)	14	3.02	32 (≈ 14.7 µg/mL)	32 (≈ 14.7 µg/mL)	250 (≈ 115 µg/mL)	<=29.5	–	29.5
